Assay results: ChEMBL document CHEMBL4732187, “Tetrahydroindazole inhibitors of CDK2/cyclin complexes” (Eur J Med Chem, 2021)
Blank lines part the entries; values can stand above or below the compound they belong to. Activity calls are given as the source filed them. No cut-off for these calls is given here.

What was measured:
[1] = molecular target: CDK1/Cyclin A (Homo sapiens) (UniProt P06493+P20248); assay: Inhibition of CDK1/CyclinA (unknown origin) at 1 uM using histone H1 as substrate preincubated for 20 mins followed by 33P-ATP addition and measured after 2 hrs by filter binding method; assay type: protein-complex assay
Chain of CDK1/Cyclin A (Homo sapiens) (P06493 whole entry, looked up): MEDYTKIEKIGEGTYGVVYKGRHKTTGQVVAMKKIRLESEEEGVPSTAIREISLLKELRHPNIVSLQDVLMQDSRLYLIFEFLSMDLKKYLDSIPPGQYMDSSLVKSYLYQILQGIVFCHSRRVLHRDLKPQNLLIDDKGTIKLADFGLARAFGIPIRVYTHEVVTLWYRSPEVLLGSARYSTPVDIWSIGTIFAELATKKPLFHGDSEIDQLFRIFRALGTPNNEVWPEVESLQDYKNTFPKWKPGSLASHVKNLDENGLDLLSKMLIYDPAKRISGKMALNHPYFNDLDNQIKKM
Chain of CDK1/Cyclin A (Homo sapiens) (P20248 whole entry, looked up): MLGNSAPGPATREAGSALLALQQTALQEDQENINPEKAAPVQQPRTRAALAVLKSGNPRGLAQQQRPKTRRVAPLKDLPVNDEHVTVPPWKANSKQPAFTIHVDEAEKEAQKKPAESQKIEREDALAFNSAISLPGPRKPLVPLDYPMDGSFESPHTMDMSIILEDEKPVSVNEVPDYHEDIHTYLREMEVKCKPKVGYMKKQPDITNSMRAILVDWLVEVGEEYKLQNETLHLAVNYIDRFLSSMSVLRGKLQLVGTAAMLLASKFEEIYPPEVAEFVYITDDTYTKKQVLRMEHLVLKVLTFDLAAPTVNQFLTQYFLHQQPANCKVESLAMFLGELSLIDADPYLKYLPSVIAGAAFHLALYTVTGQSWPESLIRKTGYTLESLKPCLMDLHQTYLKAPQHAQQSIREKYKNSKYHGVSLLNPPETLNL
Outline: (§1)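 Radiometric filter-binding kinase assay at 10 μM ATP in pH 7.5 HEPES buffer with MgCl₂, EGTA, Brij35, BSA, Na₃VO₄, DTT and 1% DMSO. Compound was preincubated with kinase for 20 min at rt, then ³³P-ATP was added and the reaction ran 2 h at rt. Substrate was histone H1 at 20 μM, except myelin basic protein at 20 μM for CDK7/cyclin H and a peptide at 20 μM for CDK9/cyclin T1. Single dose, in duplicate.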

[2] = molecular target: Cyclin-dependent kinase 1/cyclin B1 (Homo sapiens) (UniProt P06493+P14635); assay: Inhibition of CDK1/Cyclin B (unknown origin) at 1 uM using histone H1 as substrate preincubated for 20 mins followed by 33P-ATP addition and measured after 2 hrs by filter binding method; assay type: protein-complex assay; outline: as §1
Chain of Cyclin-dependent kinase 1/cyclin B1 (Homo sapiens) (P06493 whole entry, looked up, the tested form may be a part): as the sequence (P06493 whole entry, looked up) above
Chain of Cyclin-dependent kinase 1/cyclin B1 (Homo sapiens) (P14635 whole entry, looked up, the tested form may be a part): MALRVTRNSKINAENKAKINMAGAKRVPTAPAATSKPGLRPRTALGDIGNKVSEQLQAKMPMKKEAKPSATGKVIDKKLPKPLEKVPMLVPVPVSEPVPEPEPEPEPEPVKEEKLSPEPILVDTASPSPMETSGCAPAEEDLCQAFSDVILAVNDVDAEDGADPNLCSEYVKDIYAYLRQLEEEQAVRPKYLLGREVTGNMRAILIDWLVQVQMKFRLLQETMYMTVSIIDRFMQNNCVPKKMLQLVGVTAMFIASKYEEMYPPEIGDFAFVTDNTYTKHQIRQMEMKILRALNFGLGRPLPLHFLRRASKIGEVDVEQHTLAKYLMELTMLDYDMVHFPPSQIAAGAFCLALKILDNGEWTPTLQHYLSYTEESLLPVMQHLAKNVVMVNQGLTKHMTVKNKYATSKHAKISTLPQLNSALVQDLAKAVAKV

[3] = molecular target: CDK2/Cyclin A2 (Homo sapiens) (UniProt P24941+P20248); assay: Inhibition of human N-terminal GST-tagged CDK2 (1 to 298 residues)/Cyclin A (174 to 432 residues) expressed in Escherichia coli Turner (DE3) cells assessed as reduction in ADP formation at 1 uM using PKTPKKAKKL as substrate by resorufin dye based fluorescence assay
[4] = molecular target: CDK2/Cyclin A1 (Homo sapiens) (UniProt P24941+P78396); assay: Inhibition of CDK2/Cyclin A1 (unknown origin) at 1 uM using histone H1 as substrate preincubated for 20 mins followed by 33P-ATP addition and measured after 2 hrs by filter binding method; assay type: protein-complex assay; outline: as §1
[5] = molecular target: Cyclin-dependent kinase 2/cyclin E1 (Homo sapiens) (UniProt P24864+P24941); assay: Inhibition of CDK1/Cyclin E (unknown origin) at 1 uM using histone H1 as substrate preincubated for 20 mins followed by 33P-ATP addition and measured after 2 hrs by filter binding method; assay type: protein-complex assay; outline: as §1
[6] = molecular target: CDK2/Cyclin O (Homo sapiens) (UniProt P24941+P22674); assay: Inhibition of CDK1/Cyclin-O (unknown origin) at 1 uM using histone H1 as substrate preincubated for 20 mins followed by 33P-ATP addition and measured after 2 hrs by filter binding method; assay type: protein-complex assay; outline: as §1
[7] = molecular target: CDK3/Cyclin E (Homo sapiens) (UniProt P24864+Q00526); assay: Inhibition of CDK3/Cyclin E (unknown origin) at 1 uM using histone H1 as substrate preincubated for 20 mins followed by 33P-ATP addition and measured after 2 hrs by filter binding method; assay type: protein-complex assay; outline: as §1
Chain of CDK3/Cyclin E (Homo sapiens) (P24864 whole entry, looked up): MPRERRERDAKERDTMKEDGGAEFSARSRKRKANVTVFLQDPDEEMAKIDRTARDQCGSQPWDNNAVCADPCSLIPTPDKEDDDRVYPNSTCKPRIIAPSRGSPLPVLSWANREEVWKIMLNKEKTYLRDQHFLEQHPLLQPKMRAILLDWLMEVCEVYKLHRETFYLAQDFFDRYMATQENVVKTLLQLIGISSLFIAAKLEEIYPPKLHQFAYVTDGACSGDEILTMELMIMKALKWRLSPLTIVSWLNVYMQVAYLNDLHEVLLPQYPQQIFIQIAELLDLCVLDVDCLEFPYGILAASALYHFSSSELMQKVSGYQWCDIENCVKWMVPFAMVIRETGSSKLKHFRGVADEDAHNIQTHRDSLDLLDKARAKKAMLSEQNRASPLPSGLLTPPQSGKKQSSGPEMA
Chain of CDK3/Cyclin E (Homo sapiens) (Q00526 whole entry, looked up): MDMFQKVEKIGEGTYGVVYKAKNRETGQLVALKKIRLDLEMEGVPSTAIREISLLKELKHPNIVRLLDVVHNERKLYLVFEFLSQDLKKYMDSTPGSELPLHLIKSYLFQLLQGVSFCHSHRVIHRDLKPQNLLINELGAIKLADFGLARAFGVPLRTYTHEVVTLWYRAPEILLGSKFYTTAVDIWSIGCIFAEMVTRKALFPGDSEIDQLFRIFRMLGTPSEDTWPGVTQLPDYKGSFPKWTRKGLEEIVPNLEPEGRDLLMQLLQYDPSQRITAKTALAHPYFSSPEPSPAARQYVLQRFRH

[8] = molecular target: Cyclin-dependent kinase 4/cyclin D1 (Homo sapiens) (UniProt P11802+P24385); assay: Inhibition of CDK4/Cyclin D1 (unknown origin) at 1 uM using RB protein as substrate preincubated for 20 mins followed by 33P-ATP addition and measured after 2 hrs by filter binding method; assay type: protein-complex assay
Outline: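 Radiometric filter-binding assay of CDK4/cyclin D1 using RB protein at 3 μM and ATP at 10 μM in pH 7.5 HEPES buffer with 1% DMSO. Compound was preincubated for 20 min at rt, then ³³P-ATP was added and the reaction ran 2 h at rt, with spotting on P81 paper. Single dose, in duplicate.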

[9] = molecular target: Cyclin-dependent kinase 5/CDK5 activator 1 (Homo sapiens) (UniProt Q00535+Q15078); assay: Inhibition of CDK5/p25 (unknown origin) at 1 uM using histone H1 as substrate preincubated for 20 mins followed by 33P-ATP addition and measured after 2 hrs by filter binding method; assay type: protein-complex assay; outline: as §1
Chain of Cyclin-dependent kinase 5/CDK5 activator 1 (Homo sapiens) (Q00535 whole entry): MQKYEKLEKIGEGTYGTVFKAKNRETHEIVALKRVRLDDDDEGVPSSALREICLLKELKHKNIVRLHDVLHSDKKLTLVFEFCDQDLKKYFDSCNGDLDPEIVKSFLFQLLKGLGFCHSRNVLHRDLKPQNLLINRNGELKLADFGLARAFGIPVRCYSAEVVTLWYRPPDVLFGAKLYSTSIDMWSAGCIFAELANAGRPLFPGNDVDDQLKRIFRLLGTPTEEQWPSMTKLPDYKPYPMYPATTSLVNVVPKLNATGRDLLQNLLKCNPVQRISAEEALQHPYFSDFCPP
Chain of Cyclin-dependent kinase 5/CDK5 activator 1 (Homo sapiens) (Q15078 99-307 partner limits assumed): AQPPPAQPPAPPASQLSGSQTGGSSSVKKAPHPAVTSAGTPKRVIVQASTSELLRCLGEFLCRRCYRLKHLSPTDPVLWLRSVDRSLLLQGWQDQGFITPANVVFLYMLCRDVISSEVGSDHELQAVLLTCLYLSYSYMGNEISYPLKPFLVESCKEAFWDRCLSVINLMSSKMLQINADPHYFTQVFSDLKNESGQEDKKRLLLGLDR

[10] = molecular target: Cyclin-dependent kinase 7/ cyclin H (Homo sapiens) (UniProt P51946+P50613); assay: Inhibition of CDK7/Cyclin H (unknown origin) at 1 uM using myelin basic protein as substrate preincubated for 20 mins followed by 33P-ATP addition and measured after 2 hrs by filter binding method; assay type: protein-complex assay; outline: as §1
Homo sapiens = organism: Homo sapiens; assay: Inhibition of CDK9/Cyclin T1 (unknown origin) at 1 uM using KTFCGTPEYLAPEVRREPRILSEEEQEMFRDFDYIAD as substrate preincubated for 20 mins followed by 33P-ATP addition and measured after 2 hrs by filter binding method; outline: as §1
[11] = molecular target: CDK6/cyclin D1 (Homo sapiens) (UniProt P24385+Q00534); assay: Inhibition of CDK6/Cyclin D1 (unknown origin) at 1 uM using RB protein as substrate preincubated for 20 mins followed by 33P-ATP addition and measured after 2 hrs by filter binding method
CDK2/Cyclin A2 = CDK2/Cyclin A2 (Homo sapiens, UniProt P24941); assay: Inhibition of human N-terminal GST-tagged CDK2 (1 to 298 residues)/Cyclin A (174 to 432 residues) expressed in Escherichia coli Turner (DE3) cells assessed as reduction in ADP formation using PKTPKKAKKL as substrate by resorufin dye based fluorescence assay
CDK2/Cyclin A1 = CDK2/Cyclin A1 (Homo sapiens, UniProt P24941); assay: Inhibition of CDK2/Cyclin A1 (unknown origin) using histone H1 as substrate preincubated for 20 mins followed by 33P-ATP addition and measured after 2 hrs by filter binding method; assay type: protein-complex assay
[12] = molecular target: Cyclin-dependent kinase 2/cyclin E1 (Homo sapiens, UniProt P24941); assay: Inhibition of CDK2/Cyclin E (unknown origin) using histone H1 as substrate preincubated for 20 mins followed by 33P-ATP addition and measured after 2 hrs by filter binding method; assay type: protein-complex assay
CDK2/Cyclin O = CDK2/Cyclin O (Homo sapiens, UniProt P22674+P24941); assay: Inhibition of CDK2/Cyclin-O (unknown origin) using histone H1 as substrate preincubated for 20 mins followed by 33P-ATP addition and measured after 2 hrs by filter binding method; assay type: protein-complex assay
MCF7 = assay: Antiproliferative activity against human MCF7 cells assessed as reduction in cell viability up to 200 uM after 72 hrs by alamarBlue assay; assay type: functional, cell-based; conditions: dose microM <=200, time 72.0 hrs
Outline: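 MCF-7 cells seeded at 5000 per well and incubated overnight at 37 °C, 5% CO₂, then exposed to 8 concentrations from 0.00256 μM to 200 μM for 72 h. alamarBlue was then added and incubated 90 min at 37 °C. Proliferating cells were read by fluorescence (ex 530 nm, em 590 nm). Staurosporine served as positive control.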

[13] = molecular target: Heat shock protein HSP90 (Homo sapiens) (UniProt P07900+P08238); assay: Inhibition of HSP90 (unknown origin); assay type: protein assay
[14] = Apparent permeability across apical to basolateral side in MDCK cells at 1 uM after 2 hrs by LC-MS/MS analysis; assay type: ADME, cell-based, Canis lupus familiaris; conditions: dog
Outline: (§2)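 MDCK monolayers were washed twice with pre-warmed HBSS (10 mM HEPES, pH 7.4) and equilibrated for 30 min at 37 °C. Compound at 1 μM in HBSS (0.5% DMSO final) was added to the apical or the basolateral donor side. After 2 h at 37 °C, donor and receiver samples were quenched in cold methanol with internal standards and analysed by LC-MS/MS. Runs were in duplicate; 100 μM Lucifer Yellow checked monolayer integrity.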

[15] = Apparent permeability across basolateral to apical side in MDCK cells at 1 uM after 2 hrs by LC-MS/MS analysis; assay type: ADME, cell-based, Canis lupus familiaris; conditions: dog; outline: as §2
[16] = Efflux ratio of apparent permeability across basolateral to apical side over apical to basolateral side in MDCK cells at 1 uM after 2 hrs by LC-MS/MS analysis; assay type: ADME, cell-based, Canis lupus familiaris; conditions: dog
Outline: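 MDCK monolayers washed twice with pre-warmed HBSS (10 mM HEPES, pH 7.4) and equilibrated 30 min at 37 °C. 1 μM working solution (0.5% DMSO final) added to apical or basolateral donor side, 37 °C for 2 h, run in duplicate. Donor and receiver samples quenched in cold methanol with internal standards and quantified by LC-MS/MS. Monolayer integrity checked by Lucifer Yellow (100 μM) leakage.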

[17] = Permeability across apical to basolateral side in MDCK cells assessed as drug recovery at 1 uM after 2 hrs by LC-MS/MS analysis; assay type: ADME, cell-based, Canis lupus familiaris; conditions: dog; outline: as §2
[18] = Permeability across basolateral to apical side in MDCK cells at 1 uM after 2 hrs by LC-MS/MS analysis; assay type: ADME, cell-based, Canis lupus familiaris; conditions: dog; outline: as §2

inhibition [1]: inactive
inhibition [2]: inactive
inhibition [3]: inactive
inhibition [4]: inactive
inhibition [5]: inactive
inhibition [6]: inactive
inhibition [7]: inactive
inhibition [8]: inactive
inhibition [9]: inactive
inhibition [10]: inactive
inhibition (Homo sapiens): inactive
inhibition [11]: inactive
Structure (SMILES): Cc1nn(-c2ccccn2)c2c1C(=O)CC(C)C2Br (cis isomer)

Structure (SMILES): Cc1nn(-c2ccccn2)c2c1C(=O)CC(C)(C)C2Br (stereo not drawn)
IC50 (CDK2/Cyclin A2): 2600 nM
IC50 (CDK2/Cyclin A1): 134 nM
IC50 [12]: 27.4 nM
IC50 (CDK2/Cyclin O): 108 nM
Activity (MCF7): inactive
inhibition [13]: inactive
Papp A→B at 2 h, 1 µM [14]: 20.1 ×10⁻⁶ cm/s
Papp B→A at 2 h, 1 µM [15]: 9.52 ×10⁻⁶ cm/s
Ratio [16]: 0.47
Drug recovery [17]: 52.4%
Drug recovery [18]: 49.8%
